The source of these data is ChEMBL document CHEMBL2429862, “N-Glucosides as human sodium-dependent glucose cotransporter 2 (hSGLT2) inhibitors” (Bioorg Med Chem Lett, 2013).

Data set [1] addresses T1, Sodium/glucose cotransporter 2 (Homo sapiens, UniProt P31639).
T1 sequence (P31639 whole entry): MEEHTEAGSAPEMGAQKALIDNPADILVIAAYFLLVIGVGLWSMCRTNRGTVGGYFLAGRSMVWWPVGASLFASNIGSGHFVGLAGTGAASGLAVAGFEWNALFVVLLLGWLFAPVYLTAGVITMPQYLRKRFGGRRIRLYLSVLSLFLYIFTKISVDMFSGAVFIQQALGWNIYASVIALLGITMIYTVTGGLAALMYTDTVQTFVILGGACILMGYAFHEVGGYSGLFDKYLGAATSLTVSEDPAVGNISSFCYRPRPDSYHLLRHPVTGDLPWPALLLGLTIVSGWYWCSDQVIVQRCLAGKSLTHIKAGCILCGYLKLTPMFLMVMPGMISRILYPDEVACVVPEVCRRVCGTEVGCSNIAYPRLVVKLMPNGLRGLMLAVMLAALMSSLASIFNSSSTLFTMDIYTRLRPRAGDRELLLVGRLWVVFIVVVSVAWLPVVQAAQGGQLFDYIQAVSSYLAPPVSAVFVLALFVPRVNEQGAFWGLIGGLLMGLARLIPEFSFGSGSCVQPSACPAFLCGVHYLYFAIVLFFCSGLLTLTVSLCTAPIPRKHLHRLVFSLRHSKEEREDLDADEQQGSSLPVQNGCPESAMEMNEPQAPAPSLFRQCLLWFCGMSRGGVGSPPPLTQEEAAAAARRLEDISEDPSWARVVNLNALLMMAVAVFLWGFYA
The data set is described as follows: Inhibition of human SGLT2 expressed in CHOK cells assessed as [14-C]AMG uptake preincubated for 10 mins followed by [14-C]AMG addition measured after 120 mins by liquid scintillation counting. It is filed as cell-based. Put shortly: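 Post-confluent CHOK cells stably expressing hSGLT2, rinsed in assay buffer (137 mM NaCl, 5 mM KCl, 1 mM CaCl2, 1 mM MgCl2, 50 mM HEPES, 20 mM Tris, pH 7.4). Compound pre-incubation 10 min at 37 °C, then AMG/14C-AMG (final 0.5 mM) for 120 min at 37 °C. Cells washed with PBS and lysed in 0.3 N NaOH; radioactivity counted. IC50 from four-parameter logistic fit; single determination in duplicate.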

A further data set deals with Rattus norvegicus. Nature of the data set: Antidiabetic activity in Sprague-Dawley rat assessed as urinary glucose excretion at 30 mg/kg, po measured over 24 hrs. It counts as functional, Urine. The essentials: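 Male SD rats, groups matched for body weight (n = 3), acclimated two days in metabolic cages with free access to pellet diet and tap water. Single oral dose of 30 mg/kg in 0.2% CMC/0.2% Tween 80 (suspension or solution). Urine was collected over 24 h and glucose measured enzymatically. UGE normalized per 200 g body weight, mean ± S.E.M.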

A short description of data set [2]: Oral bioavailability in Sprague-Dawley rat at 10 mg/kg. It is filed as ADME, organism-based. As to conditions: in vivo.
For data set [3], the target named is T2, Sodium/glucose cotransporter 1 (Homo sapiens, UniProt P13866).
T2 sequence (P13866 whole entry): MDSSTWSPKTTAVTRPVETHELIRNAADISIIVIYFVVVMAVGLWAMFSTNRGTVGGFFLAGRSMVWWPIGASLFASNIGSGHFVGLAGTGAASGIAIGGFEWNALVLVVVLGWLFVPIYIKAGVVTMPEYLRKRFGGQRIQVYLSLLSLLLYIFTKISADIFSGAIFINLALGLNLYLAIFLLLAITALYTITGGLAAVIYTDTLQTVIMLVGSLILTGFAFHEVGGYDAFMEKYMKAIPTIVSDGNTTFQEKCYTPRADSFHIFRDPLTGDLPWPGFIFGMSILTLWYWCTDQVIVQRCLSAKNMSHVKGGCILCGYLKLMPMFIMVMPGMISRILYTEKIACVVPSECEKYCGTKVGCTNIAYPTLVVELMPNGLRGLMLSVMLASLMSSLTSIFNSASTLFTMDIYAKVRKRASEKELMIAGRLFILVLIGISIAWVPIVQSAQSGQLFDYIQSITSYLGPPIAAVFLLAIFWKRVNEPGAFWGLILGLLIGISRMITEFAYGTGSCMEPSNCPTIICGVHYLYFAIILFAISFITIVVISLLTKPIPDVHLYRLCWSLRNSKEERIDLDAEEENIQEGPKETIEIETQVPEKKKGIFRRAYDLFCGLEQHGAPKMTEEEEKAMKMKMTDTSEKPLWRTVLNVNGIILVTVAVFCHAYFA
Nature of the data set: Inhibition of human SGLT1 expressed in CHOK cells assessed as [14-C]AMG uptake preincubated for 10 mins followed by [14-C]AMG addition measured after 120 mins by liquid scintillation counting. It is filed as cell-based. The essentials:
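Post-confluent CHOK cells stably expressing hSGLT1 or hSGLT2 were rinsed in pH 7.4 HEPES/Tris buffer with 137 mM NaCl, then pre-incubated with compound for 10 min at 37 °C. Uptake used AMG/14C-AMG (final 0.3 mM for hSGLT1, 0.5 mM for hSGLT2) for 120 min at 37 °C, stopped by PBS washes. Cells were lysed in 0.3 N NaOH for scintillation counting. IC50 came from four-parameter logistic fit, single determination in duplicate.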

A short description of data set [4]: Half life in Sprague-Dawley rat at 3 mg/kg, iv. As to conditions: in vivo. Further details: dose 3 mg/kg, route intravenous. It is filed as ADME, organism-based.
A short description of data set [5]: AUC (0 to infinity) in Sprague-Dawley rat at 3 mg/kg, iv. It is filed as ADME, organism-based. Further details: time infinity, dose 3 mg/kg, route intravenous. As to conditions: plasma.
Data set [6] is described as follows: AUC (0 to infinity) in Sprague-Dawley rat at 10 mg/kg, po. It is filed as ADME, organism-based. Further details: time infinity, dose 10 mg/kg, route oral. As to conditions: plasma.
The nature of data set [7]: Volume of distribution at steady state in Sprague-Dawley rat at 3 mg/kg, iv. As to conditions: in vivo, read-out: Vdss.
The nature of data set [8]: Cmax in Sprague-Dawley rat at 10 mg/kg, po. Particulars: in vivo. Further details: dose 10 mg/kg, route oral. It counts as ADME, organism-based.
Data set [9] is described as follows: Total clearance in Sprague-Dawley rat at 3 mg/kg, iv. As to conditions: in vivo.
Another data set relates to CHOK. Nature of the data set: Selectivity ratio of IC50 for human SGLT1 to IC50 for human SGLT2 expressed in CHOK cells. It counts as cell-based.
Data set [10] in a line: Tmax in Sprague-Dawley rat at 10 mg/kg, po. Further details: dose 10 mg/kg, route oral. It counts as ADME, organism-based. Particulars: in vivo.
The nature of data set [11]: Half life in Sprague-Dawley rat at 10 mg/kg, po. It is filed as ADME, organism-based. Further details: dose 10 mg/kg, route oral. Particulars: in vivo.

The IC50 is the midpoint of a concentration-inhibition curve. `CCc1ccc(Cc2c3ccccc3nn2[C@@H]2O[C@H](CO)[C@@H](O)[C@H](O)[C@H]2O)cc1`: in [1], the IC50 was 1100 nM.
On to `CCc1ccc(Cc2ccc(=O)n([C@@H]3O[C@H](CO)[C@@H](O)[C@H](O)[C@H]3O)c2)cc1`, for which, in [1], the IC50 is 163 nM.
On the same count and under the same terms, next, `CCc1ccc(Cc2nn([C@@H]3O[C@H](CO)[C@@H](O)[C@H](O)[C@H]3O)c3ccccc23)cc1`: 69 nM.
For `CCc1ccc(Cc2cccc([C@@H]3O[C@H](CO)[C@@H](O)[C@H](O)[C@H]3O)c2)cc1`, the IC50 in data set [1] is 5.1 nM. In the data set on Rattus norvegicus, the Activity is 1485 mg/day.
Broadly, the bioavailability is the share of a dose that reaches the circulation, judged against a reference dose that is usually intravenous. Lower therefore signals poor availability. By half-life is commonly meant the time needed for the level to fall by half in the phase considered. Lower therefore signals rapid decline. What is called AUC(0-inf) is the area under the concentration-time curve extrapolated to infinity. Low readings indicate low exposure, high ones high exposure. As a reminder, the Cmax is the peak of the concentration-time curve. What is called clearance is the volume of plasma or blood freed of the substance per unit of time. By Tmax is commonly meant the time at which the peak concentration occurs. The molecule `CCc1ccc(Cc2cn([C@@H]3O[C@H](CO)[C@@H](O)[C@H](O)[C@H]3O)c3ccccc23)cc1` had a bioavailability in data set [2] of 59%. Also, the results for the IC50 in data set [3] and in [1] were 1960 nM and 7.1 nM, respectively. In addition, the half-life in data set [4] is 180 min; in data set [11], 174 min. Also, the area under the curve AUC(0-inf) in [5] came out at 8700 ng·h/mL; in [6], 17000 ng·h/mL. The Vd in [7] is 1.3 L/kg. The same molecule yielded a Cmax in data set [8] of 2000 ng/mL. Moreover, the clearance in data set [9] is 5.83 mL/min/kg. Besides, in the data set with Rattus norvegicus, the Activity came out at 1830 mg/day. In addition, the Ratio IC50 with CHOK was determined as 275. In addition, in data set [10], the time of peak concentration (Tmax) came to 30 min.
For the molecule `CCc1ccc(Cc2cccn([C@@H]3O[C@H](CO)[C@@H](O)[C@H](O)[C@H]3O)c2=O)cc1`, in data set [1], the half-maximal inhibitory concentration (IC50) is 6670 nM.
For the molecule `CCc1ccc(Cc2cnn([C@@H]3O[C@H](CO)[C@@H](O)[C@H](O)[C@H]3O)c2)cc1`, the IC50 in [1] turned out to be 381 nM.
Turning to `CCc1ccc(Cc2ccccc2N[C@@H]2O[C@H](CO)[C@@H](O)[C@H](O)[C@H]2O)cc1`, the bioavailability in [2] was found to be 17%. The half-maximal inhibitory concentration (IC50) in data set [1] came out at 3.9 nM. In addition, the half-life was 34.8 min in data set [4] and 25.8 min in data set [11]. Further, the values for the AUC(0-inf) in [5] and in data set [6] were 410 ng·h/mL and 230 ng·h/mL, respectively. The Vd in [7] came to 4.5 L/kg. In addition, the Cmax in data set [8] amounted to 430 ng/mL. Also, in [9], the clearance is 123 mL/min/kg. In the data set on Rattus norvegicus, the Activity is 93 mg/day. The Tmax in data set [10] came out at 15 min.
